Results published in ChEMBL document CHEMBL4004822, “Thienopyrimidinone Based Sirtuin-2 (SIRT2)-Selective Inhibitors Bind in the Ligand Induced Selectivity Pocket” (J Med Chem, 2017).
Activity calls are given as the source filed them. The rule behind the calls is not given here.

What was measured:
[1] = molecular target: T1, NAD-dependent protein deacetylase sirtuin-1 (Homo sapiens, UniProt Q96EB6); assay: (§1) Inhibition of recombinant human N-terminal His-tagged SIRT1 (1 to 747 end residues) expressed in Escherichia coli using p53 derived (379 to 382 residues) fluorogenic peptide substrate RHKK(Ac)-AMC preincubated for 10 mins followed by substrate addition in presence of NAD+ by fluorescence assay
T1 sequence (Q96EB6 whole entry): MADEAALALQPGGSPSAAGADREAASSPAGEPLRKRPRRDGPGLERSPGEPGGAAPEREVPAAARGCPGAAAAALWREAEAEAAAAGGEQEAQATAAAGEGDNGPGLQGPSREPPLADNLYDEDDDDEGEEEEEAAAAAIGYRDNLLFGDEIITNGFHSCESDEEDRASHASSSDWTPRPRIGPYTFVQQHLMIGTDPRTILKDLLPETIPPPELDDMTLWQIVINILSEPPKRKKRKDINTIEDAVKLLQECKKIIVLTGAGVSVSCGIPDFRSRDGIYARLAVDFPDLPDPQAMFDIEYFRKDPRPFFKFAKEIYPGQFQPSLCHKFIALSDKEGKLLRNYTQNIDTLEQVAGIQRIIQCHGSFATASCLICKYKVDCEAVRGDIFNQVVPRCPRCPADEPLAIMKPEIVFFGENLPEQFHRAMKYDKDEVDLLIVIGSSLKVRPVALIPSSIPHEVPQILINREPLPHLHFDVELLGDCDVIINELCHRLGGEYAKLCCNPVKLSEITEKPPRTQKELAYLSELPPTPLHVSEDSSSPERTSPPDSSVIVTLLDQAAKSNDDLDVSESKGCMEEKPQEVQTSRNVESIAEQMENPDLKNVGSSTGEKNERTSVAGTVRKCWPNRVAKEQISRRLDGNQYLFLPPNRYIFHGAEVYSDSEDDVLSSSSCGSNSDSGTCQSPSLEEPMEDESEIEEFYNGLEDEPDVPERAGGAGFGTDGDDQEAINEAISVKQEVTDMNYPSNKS
Procedure, shortened: (§2)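 Two-step fluorogenic assay with p53 379–382 RHKK(Ac)-AMC. Compound (from 10 mM DMSO stock) preincubated ~10 min with human SIRT before substrate addition. Developer then releases fluorophore, read at ex 360/em 460 nm.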

[2] = molecular target: T2, NAD-dependent protein deacetylase sirtuin-2 (Homo sapiens) (UniProt Q8IXJ6); assay: as §1, with “C-terminal” for “N-terminal”, “SIRT2 (50” for “SIRT1 (1”, “389” for “747”, “coli at 10 uM” for “coli”, “assay relative to control” for “assay”; procedure, shortened: as §2
T2 sequence (whole entry): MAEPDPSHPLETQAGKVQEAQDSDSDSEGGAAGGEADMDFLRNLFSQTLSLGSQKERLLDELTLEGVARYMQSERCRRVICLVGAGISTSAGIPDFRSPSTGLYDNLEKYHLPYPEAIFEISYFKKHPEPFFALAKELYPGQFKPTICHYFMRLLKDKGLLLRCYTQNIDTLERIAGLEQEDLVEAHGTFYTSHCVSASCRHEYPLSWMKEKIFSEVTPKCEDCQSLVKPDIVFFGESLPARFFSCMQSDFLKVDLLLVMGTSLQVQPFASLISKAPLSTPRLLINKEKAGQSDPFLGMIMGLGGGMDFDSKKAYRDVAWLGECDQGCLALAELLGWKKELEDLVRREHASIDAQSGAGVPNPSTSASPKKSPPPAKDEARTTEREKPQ

[3] = molecular target: T3, NAD-dependent protein deacetylase sirtuin-2 (Homo sapiens, UniProt Q8IXJ6); assay: Inhibition of recombinant human C-terminal His-tagged SIRT2 (50 to 389 end residues) expressed in Escherichia coli using p53 derived (379 to 382 residues) fluorogenic peptide substrate RHKK(Ac)-AMC preincubated for 10 mins followed by substrate addition in presence of NAD+ by fluorescence assay; procedure, shortened: as §2
T3 sequence (Q8IXJ6 whole entry): T2 sequence (whole entry)

[4] = molecular target: T1, NAD-dependent protein deacetylase sirtuin-1; assay: Inhibition of human SIRT1 (133 to 747 residues) using (Z-Lys(Acetyl)-AMC) as substrate after 4 hrs in presence of NAD+ by fluorescence assay
[5] = molecular target: NAD-dependent protein deacylase sirtuin-6 (Homo sapiens, UniProt Q8N6T7); assay: Inhibition of human SIRT6 (13 to 308 residues) using Ac-EALPKK(Myristoyl)TGG-NH2 as substrate after 10 mins in presence of NAD+ by fluorescence assay
[6] = molecular target: T2, NAD-dependent protein deacetylase sirtuin-2 (Homo sapiens); assay: Inhibition of SIRT2 in human MCF7 cells assessed as increase in alpha-tubulin K40 acetylation level at 1 to 50 uM after 24 hrs in presence of TSA by Western blot analysis; format: cell-based
Procedure, shortened: (§3)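 MCF-7 cells (ATCC, authenticated) kept in DMEM with 10% FCS, penicillin/streptomycin and 2 mM glutamine at 37 °C under 10% CO2. Treated 24 h with compound at 0, 1, 10, 20, 30 or 50 μM plus 50 nM TSA to block non-sirtuin HDACs. NP40 lysates (20 μg protein, BCA-quantified) run on SDS-PAGE and Western blotted for acetyl-K40 α-tubulin, total α-tubulin and β-actin; ECL detection.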

Homo sapiens [7] = species: Homo sapiens; assay: Selectivity ratio of IC50 for recombinant human N-terminal His-tagged SIRT1 (1 to 747 end residues) expressed in Escherichia coli to IC50 for recombinant human C-terminal His-tagged SIRT2 (50 to 389 end residues) expressed in Escherichia coli
[8] = molecular target: T4, NAD-dependent protein deacetylase sirtuin-3, mitochondrial (Homo sapiens, UniProt Q9NTG7); assay: Inhibition of recombinant human N-terminal GST-tagged SIRT3 (101 to 399 residues) expressed in Escherichia coli using p53 derived (379 to 382 residues) fluorogenic peptide substrate RHKK(Ac)-AMC) preincubated for 10 mins followed by substrate addition in presence of NAD+ by fluorescence assay
T4 sequence (Q9NTG7 whole entry): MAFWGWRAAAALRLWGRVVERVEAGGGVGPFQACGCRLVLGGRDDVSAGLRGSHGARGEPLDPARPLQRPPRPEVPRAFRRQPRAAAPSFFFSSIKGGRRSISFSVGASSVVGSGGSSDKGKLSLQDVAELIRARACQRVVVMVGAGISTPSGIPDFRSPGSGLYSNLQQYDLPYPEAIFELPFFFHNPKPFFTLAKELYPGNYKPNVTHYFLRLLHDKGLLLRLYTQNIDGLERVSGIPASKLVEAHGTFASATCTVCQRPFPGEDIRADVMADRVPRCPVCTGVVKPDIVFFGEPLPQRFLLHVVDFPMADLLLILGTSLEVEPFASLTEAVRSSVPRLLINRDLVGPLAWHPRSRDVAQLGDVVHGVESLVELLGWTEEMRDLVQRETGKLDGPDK

Homo sapiens [9] = species: Homo sapiens; assay: Selectivity ratio of IC50 for recombinant human N-terminal GST-tagged SIRT3 (101 to 399 residues) expressed in Escherichia coli to IC50 for recombinant human C-terminal His-tagged SIRT2 (50 to 389 end residues) expressed in Escherichia coli
[10] = molecular target: T1, NAD-dependent protein deacetylase sirtuin-1; assay: Inhibition of human SIRT1
Procedure, shortened: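 Compounds were pre-incubated with human SIRT about 10 min before substrate addition, then developer added. Read ex 360/em 460 nm; activity relative to DMSO; sigmoidal 10-dose IC50, n = 2; suramin positive control.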

[11] = molecular target: T2, NAD-dependent protein deacetylase sirtuin-2 (Homo sapiens); assay: Inhibition of SIRT2 in human MCF7 cells assessed as increase in alpha-tubulin K40 acetylation level at 10 to 50 uM after 24 hrs in presence of TSA by Western blot analysis; format: cell-based; procedure, shortened: as §3
[12] = molecular target: T2, NAD-dependent protein deacetylase sirtuin-2 (Homo sapiens); assay: Inhibition of SIRT2 in human MCF7 cells assessed as increase in alpha-tubulin K40 acetylation level after 24 hrs in presence of TSA by Western blot analysis; format: cell-based; procedure, shortened: as §3
[13] = molecular target: T2, NAD-dependent protein deacetylase sirtuin-2 (Homo sapiens); assay: Inhibition of SIRT2 in human MCF7 cells assessed as increase in alpha-tubulin K40 acetylation level at 50 uM after 24 hrs in presence of TSA by Western blot analysis; format: cell-based; procedure, shortened: as §3
[14] = molecular target: T3, NAD-dependent protein deacetylase sirtuin-2; assay: Inhibition of recombinant human C-terminal His-tagged SIRT2 (50 to 389 end residues) expressed in Escherichia coli using tubulin-K40 peptide in presence of NAD+
[15] = molecular target: T2, NAD-dependent protein deacetylase sirtuin-2 (Homo sapiens); assay: Inhibition of SIRT2 in human MCF7 cells assessed as increase in alpha-tubulin K40 acetylation level at 20 uM after 24 hrs in presence of TSA by Western blot analysis; format: cell-based; procedure, shortened: as §3
[16] = molecular target: T3, NAD-dependent protein deacetylase sirtuin-2; assay: Inhibition of recombinant human C-terminal His-tagged SIRT2 (50 to 389 end residues) expressed in Escherichia coli in presence of NAD+ by enzyme coupled SIRT-Glo assay
[17] = molecular target: NAD-dependent protein deacylase sirtuin-5, mitochondrial (Homo sapiens, UniProt Q9NXA8); assay: Inhibition of recombinant human N-terminal His-tagged SIRT5 (37 to 310 end residues) expressed in Escherichia coli using Ac-K(Succ)-AMC as substrate in presence of NAD+ by fluorescence assay
Sequence of NAD-dependent protein deacylase sirtuin-5, mitochondrial (Q9NXA8 whole entry): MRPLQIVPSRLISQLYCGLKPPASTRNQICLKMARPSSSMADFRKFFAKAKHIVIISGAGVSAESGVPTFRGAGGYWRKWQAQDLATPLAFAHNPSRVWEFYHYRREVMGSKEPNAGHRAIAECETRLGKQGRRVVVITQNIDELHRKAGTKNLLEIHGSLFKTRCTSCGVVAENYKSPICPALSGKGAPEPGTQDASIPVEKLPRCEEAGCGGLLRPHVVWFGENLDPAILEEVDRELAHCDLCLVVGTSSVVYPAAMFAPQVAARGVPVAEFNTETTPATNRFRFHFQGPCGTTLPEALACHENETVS

Sequence of NAD-dependent protein deacylase sirtuin-6 (Q8N6T7 whole entry, the tested form may be a part): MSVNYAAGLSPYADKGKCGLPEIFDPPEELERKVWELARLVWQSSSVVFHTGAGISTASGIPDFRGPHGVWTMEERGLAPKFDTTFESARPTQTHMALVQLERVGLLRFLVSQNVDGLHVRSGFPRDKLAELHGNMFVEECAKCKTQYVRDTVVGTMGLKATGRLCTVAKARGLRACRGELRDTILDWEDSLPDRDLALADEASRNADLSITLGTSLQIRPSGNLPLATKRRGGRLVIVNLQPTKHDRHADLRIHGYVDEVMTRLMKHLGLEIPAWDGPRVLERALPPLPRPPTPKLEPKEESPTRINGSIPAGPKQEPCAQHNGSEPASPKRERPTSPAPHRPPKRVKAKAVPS

Structure (SMILES) | IC50 [1] | inhibition [2] | IC50 [3] | Ratio IC50 (Homo sapiens [7]) | IC50 [8] | Ratio IC50 (Homo sapiens [9]) | other results
Cc1cc(C)nc(SCC(=O)Nc2ncc(Cc3cccc4ccccc34)s2)n1 | – | – | – | – | – | – | IC50 [4]: > 100 µM; IC50 [5]: > 200 µM
O=c1c2c3c(sc2ncn1Cc1ccccc1)CC(NCC1CCCO1)CC3 (configuration not stated) | – | 22% | – | – | – | – | inhibition [6]: inactive
N#Cc1ccc(CNC2CCc3c(sc4ncn(Cc5cccc6cccnc56)c(=O)c34)C2)cc1 (configuration not stated) | 42.1 µM | 97% | 0.39 µM | 108 | > 100 µM | > 256 | –
N#C/C(=C\c1ccc(-c2cc(Cl)ccc2Cl)o1)C(=O)Nc1cccc2ncccc12 | – | – | – | – | – | – | IC50 [10]: > 50 µM; inhibition [11]: Active
COc1ccc(Cn2cnc3sc4c(c3c2=O)CCC(NCc2c(C)noc2C)C4)c2ccccc12 (configuration not stated) | 129 µM | 96% | 0.58 µM | 222 | 18 µM | 31 | inhibition [11]: Active; inhibition [12]: Dose-dependent effect
COc1ccc2ccccc2c1Cn1cnc2sc3c(c2c1=O)CCC(NCc1c(C)nn(C)c1C)C3 (configuration not stated) | – | 94% | 5.11 µM | – | – | – | –

Second part, led by results:

IC50 [1] | inhibition [2] | IC50 [3] | Ratio IC50 (Homo sapiens [7]) | IC50 [8] | Ratio IC50 (Homo sapiens [9]) | Structure (SMILES) | other results
13.8 µM | 94% | 0.73 µM | – | – | – | COc1ccc(Cn2cnc3sc4c(c3c2=O)CCC(NC2CCCC2)C4)c2ccccc12 (configuration not stated) | –
119 µM | 96% | 0.65 µM | – | – | – | COc1ccc(CNC2CCc3c(sc4ncn(Cc5c(OC)ccc6ccccc56)c(=O)c34)C2)cc1 (configuration not stated) | –
> 100 µM | – | – | > 100 | > 100 µM | > 100 | COc1ccc2ccccc2c1Cn1cnc2sc3c(c2c1=O)CCC(NCc1cccnc1)C3 (configuration not stated) | inhibition [13]: inactive; Ki [14]: 0.62 µM; inhibition [15]: Active; IC50 [16]: 0.17 µM; IC50 [17]: > 100 µM
